Measured values from ChEMBL document CHEMBL3593164, “Rational Design and Synthesis of Thioridazine Analogues as Enhancers of the Antituberculosis Therapy” (J Med Chem, 2015).

Key:
[1] = test system: Mycobacterium tuberculosis; experiment: Inhibition of multidrug resistance efflux pump in Mycobacterium tuberculosis H37Rv assessed as amikacin MIC at 8 ug/ml after 7 days by two-dimensional broth microdilution checkerboard assay; details: 168 h
[2] = test system: Mycobacterium tuberculosis; experiment: Inhibition of multidrug resistance efflux pump in Mycobacterium tuberculosis H37Rv assessed as ofloxacin MIC at 32 ug/ml after 7 days by two-dimensional broth microdilution checkerboard assay; details: 168 h
[3] = test system: Mycobacterium tuberculosis; experiment: Inhibition of multidrug resistance efflux pump in Mycobacterium tuberculosis H37Rv assessed as ofloxacin MIC at 4 ug/ml after 7 days by two-dimensional broth microdilution checkerboard assay; details: 168 h
[4] = test system: Mycobacterium tuberculosis; experiment: Inhibition of multidrug resistance efflux pump in Mycobacterium tuberculosis H37Rv assessed as ethidium bromide MIC at 128 ug/ml after 7 days by two-dimensional broth microdilution checkerboard assay; details: 168 h
[5] = test system: Mycobacterium tuberculosis; experiment: Inhibition of multidrug resistance efflux pump in Mycobacterium tuberculosis H37Rv assessed as ethidium bromide MIC at 64 ug/ml after 7 days by two-dimensional broth microdilution checkerboard assay; details: 168 h
[6] = test system: Mycobacterium tuberculosis; experiment: Inhibition of multidrug resistance efflux pump in Mycobacterium tuberculosis H37Rv assessed as reduction in rifampin MIC at 128 ug/ml after 7 days by two-dimensional broth microdilution checkerboard assay
[7] = test system: Mycobacterium tuberculosis; experiment: Inhibition of multidrug resistance efflux pump in Mycobacterium tuberculosis H37Rv assessed as reduction in rifampin MIC at 16 ug/ml after 7 days by two-dimensional broth microdilution checkerboard assay
Procedure, shortened: (§1)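 M. tuberculosis H37Rv two-dimensional broth microdilution checkerboard. MICs of INH, RIF, AMK, OFX or EtBr were determined without and with graded sub-inhibitory compound concentrations, starting at ½ MIC. Where MIC was undeterminable, the highest concentration still permitting growth was taken as ½ MIC. FIC = MIC of antibacterial in combination / MIC alone. FIC ≤0.25 was scored as synergism and ≥2 as antagonism.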

[8] = test system: Mycobacterium tuberculosis; experiment: Inhibition of multidrug resistance efflux pump in Mycobacterium tuberculosis H37Rv assessed as reduction in rifampin MIC at 8 ug/ml after 7 days by two-dimensional broth microdilution checkerboard assay; procedure, shortened: as §1
[9] = test system: Mycobacterium tuberculosis; experiment: Inhibition of multidrug resistance efflux pump in Mycobacterium tuberculosis H37Rv assessed as isoniazid MIC at 64 ug/ml after 7 days by two-dimensional broth microdilution checkerboard assay; details: 168 h
[10] = test system: Mycobacterium tuberculosis; experiment: Inhibition of multidrug resistance efflux pump in Mycobacterium tuberculosis H37Rv assessed as isoniazid MIC at 32 ug/ml after 7 days by two-dimensional broth microdilution checkerboard assay; details: 168 h
[11] = test system: Mycobacterium tuberculosis; experiment: Inhibition of multidrug resistance efflux pump in Mycobacterium tuberculosis H37Rv assessed as rifampin MIC at 16 ug/ml after 7 days by two-dimensional broth microdilution checkerboard assay; details: 168 h
[12] = test system: Mycobacterium tuberculosis; experiment: Inhibition of multidrug resistance efflux pump in Mycobacterium tuberculosis H37Rv assessed as rifampin MIC at 0.12 ug/ml after 7 days by two-dimensional broth microdilution checkerboard assay; details: 168 h
Procedure, shortened: (§2)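 M. tuberculosis H37Rv ATCC27294. MICs of INH, RIF, AMK, OFX and EtBr were determined alone and with sub-inhibitory concentrations of test compound by two-dimensional broth microdilution checkerboard. Where a compound's MIC was not determinable, the highest concentration still allowing growth was taken as ½ MIC. FIC = MIC in combination / MIC alone. FIC ≤0.25 was scored as synergism and ≥2 as antagonism.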

[13] = test system: Mycobacterium tuberculosis; experiment: Inhibition of multidrug resistance efflux pump in Mycobacterium tuberculosis H37Rv assessed as amikacin MIC at 0.47 ug/ml after 7 days by two-dimensional broth microdilution checkerboard assay; details: 168 h; procedure, shortened: as §2
[14] = test system: Mycobacterium tuberculosis; experiment: Inhibition of multidrug resistance efflux pump in Mycobacterium tuberculosis H37Rv assessed as amikacin MIC at 0.12 ug/ml after 7 days by two-dimensional broth microdilution checkerboard assay; details: 168 h; procedure, shortened: as §2
[15] = test system: Mycobacterium tuberculosis; experiment: Inhibition of multidrug resistance efflux pump in Mycobacterium tuberculosis H37Rv assessed as ofloxacin MIC at 3.75 ug/ml after 7 days by two-dimensional broth microdilution checkerboard assay; details: 168 h; procedure, shortened: as §2
[16] = test system: Mycobacterium tuberculosis; experiment: Inhibition of multidrug resistance efflux pump in Mycobacterium tuberculosis H37Rv assessed as ethidium bromide MIC at 7.5 ug/ml after 7 days by two-dimensional broth microdilution checkerboard assay; details: 168 h; procedure, shortened: as §1
[17] = test system: Mycobacterium tuberculosis; experiment: Inhibition of multidrug resistance efflux pump in Mycobacterium tuberculosis H37Rv assessed as ethidium bromide MIC at 3.75 ug/ml after 7 days by two-dimensional broth microdilution checkerboard assay; details: 168 h; procedure, shortened: as §2
[18] = test system: Mycobacterium tuberculosis; experiment: Inhibition of multidrug resistance efflux pump in Mycobacterium tuberculosis H37Rv assessed as ethidium bromide MIC at 0.94 ug/ml after 7 days by two-dimensional broth microdilution checkerboard assay; details: 168 h; procedure, shortened: as §2
[19] = test system: Mycobacterium tuberculosis; experiment: Inhibition of multidrug resistance efflux pump in Mycobacterium tuberculosis H37Rv assessed as reduction in rifampin MIC at 7.5 ug/ml after 7 days by two-dimensional broth microdilution checkerboard assay; procedure, shortened: as §1
[20] = test system: Mycobacterium tuberculosis; experiment: Inhibition of multidrug resistance efflux pump in Mycobacterium tuberculosis H37Rv assessed as reduction in ethidium bromide MIC at 7.5 ug/ml after 7 days by two-dimensional broth microdilution checkerboard assay; procedure, shortened: as §1
[21] = test system: Mycobacterium tuberculosis; experiment: Inhibition of multidrug resistance efflux pump in Mycobacterium tuberculosis H37Rv assessed as isoniazid MIC at 1.88 ug/ml after 7 days by two-dimensional broth microdilution checkerboard assay; details: 168 h; procedure, shortened: as §2
[22] = test system: Mycobacterium tuberculosis; experiment: Inhibition of multidrug resistance efflux pump in Mycobacterium tuberculosis H37Rv assessed as isoniazid MIC at 0.47 ug/ml after 7 days by two-dimensional broth microdilution checkerboard assay; details: 168 h; procedure, shortened: as §2
[23] = test system: Mycobacterium tuberculosis; experiment: Inhibition of multidrug resistance efflux pump in Mycobacterium tuberculosis H37Rv assessed as rifampin MIC at 7.5 ug/ml after 7 days by two-dimensional broth microdilution checkerboard assay; details: 168 h; procedure, shortened: as §1
[24] = test system: Mycobacterium tuberculosis; experiment: Inhibition of multidrug resistance efflux pump in Mycobacterium tuberculosis H37Rv assessed as reduction in isoniazid MIC at 256 ug/ml after 7 days by two-dimensional broth microdilution checkerboard assay; procedure, shortened: as §1
[25] = test system: Mycobacterium tuberculosis; experiment: Inhibition of multidrug resistance efflux pump in Mycobacterium tuberculosis H37Rv assessed as reduction in amikacin MIC at 64 ug/ml after 7 days by two-dimensional broth microdilution checkerboard assay; procedure, shortened: as §1
[26] = test system: Mycobacterium tuberculosis; experiment: Inhibition of multidrug resistance efflux pump in Mycobacterium tuberculosis H37Rv assessed as reduction in amikacin MIC at 256 ug/ml after 7 days by two-dimensional broth microdilution checkerboard assay; procedure, shortened: as §1
[27] = test system: Mycobacterium tuberculosis; experiment: Inhibition of multidrug resistance efflux pump in Mycobacterium tuberculosis H37Rv assessed as reduction in amikacin MIC at 128 ug/ml after 7 days by two-dimensional broth microdilution checkerboard assay
[28] = test system: Mycobacterium tuberculosis; experiment: Inhibition of multidrug resistance efflux pump in Mycobacterium tuberculosis H37Rv assessed as reduction in ofloxacin MIC at 64 ug/ml after 7 days by two-dimensional broth microdilution checkerboard assay; procedure, shortened: as §1
[29] = test system: Mycobacterium tuberculosis; experiment: Inhibition of multidrug resistance efflux pump in Mycobacterium tuberculosis H37Rv assessed as reduction in ofloxacin MIC at 256 ug/ml after 7 days by two-dimensional broth microdilution checkerboard assay; procedure, shortened: as §1
[30] = test system: Mycobacterium tuberculosis; experiment: Inhibition of multidrug resistance efflux pump in Mycobacterium tuberculosis H37Rv assessed as reduction in ethidium bromide MIC at 64 ug/ml after 7 days by two-dimensional broth microdilution checkerboard assay
[31] = test system: Mycobacterium tuberculosis; experiment: Inhibition of multidrug resistance efflux pump in Mycobacterium tuberculosis H37Rv assessed as reduction in ethidium bromide MIC at 256 ug/ml after 7 days by two-dimensional broth microdilution checkerboard assay; procedure, shortened: as §1

| Compound | MIC [1] [µg/mL] | MIC [2] [µg/mL] | MIC [3] [µg/mL] | MIC [4] [µg/mL] | MIC [5] [µg/mL] | fold change (FC) [6] | fold change (FC) [7] | fold change (FC) [8] | MIC [9] [ng/mL] | MIC [10] [µg/mL] | MIC [11] [µg/mL] | fold change (FC) [24] | fold change (FC) [25] | fold change (FC) [26] | fold change (FC) [28] | fold change (FC) [29] | fold change (FC) [30] | fold change (FC) [31] | further results |
| --- | --- | --- | --- | --- | --- | --- | --- | --- | --- | --- | --- | --- | --- | --- | --- | --- | --- | --- | --- |
| COc1ccc(N(CCC2CCCCN2C)C(C)C)cc1OC (racemic) | 2 | 2 | 2 | 12.5 | 12.5 | 4 | 4 | 4 | 100 | 0.1 | 0.25 | – | – | – | – | – | – | – | – |
| CSc1ccc2c(c1)N(CCC1CCCCN1C)c1ccccc1S2 (centres undefined) [THIORIDAZINE] | – | – | – | – | – | – | – | – | – | – | – | – | – | – | – | – | – | – | MIC [12]: 1 µg/mL; MIC [13]: 1 µg/mL; MIC [14]: 1 µg/mL; MIC [15]: 1 µg/mL; MIC [16]: < 0.195 µg/mL; MIC [17]: 3.12 µg/mL; MIC [18]: 6.25 µg/mL; fold change (FC) [19]: >64; fold change (FC) [20]: >64; MIC [21]: 0.1 µg/mL; MIC [22]: 0.1 µg/mL; MIC [23]: < 0.0156 µg/mL |
| CN1CCCCC1CCn1ccc2ccc(Br)cc21 (racemic) | 1 | 1 | 1 | < 0.195 | 1.56 | >164 | 16 | 4 | 50 | 0.1 | 0.0625 | >128 | >128 | >128 | >128 | >128 | 8 | >164 | fold change (FC) [27]: >128 |
| CN1CCCCC1CCn1c2ccccc2c2ccccc21 (racemic) | 1 | 1 | 1 | – | < 0.195 | – | – | – | < 0.078 | 0.05 | 0.5 | – | >128 | – | >128 | – | >64 | – | – |
| CN1CCCCC1CCn1cnc2ccccc21 (racemic) | 1 | 1 | 1 | 12.5 | 12.5 | – | – | – | 100 | 0.1 | 0.5 | >128 | – | >128 | – | >128 | – | >64 | – |
